Here are results for two compounds from ChEMBL document CHEMBL4251733, “Manumycin A Is a Potent Inhibitor of Mammalian Thioredoxin Reductase-1 (TrxR-1)” (ACS Med Chem Lett, 2018).

For series [1], the target named is T1, Thioredoxin reductase 1, cytoplasmic (Rattus norvegicus, UniProt O89049). The series is described as follows: Inhibition of NADPH-reduced recombinant rat TrxR1 expressed in Escherichia coli harboring gor mutant assessed as suppression of DTNB reduction incubated for 1 hr in presence of DTNB measured every 5 mins for 1 hr. The method in brief:
(§1)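 Rat recombinant TrxR-1 (5.6 nM), prereduced, with DTNB (2 mM) and compound 0–5000 nM. Compound was either preincubated 1 h with enzyme before substrate or added at the same time as DTNB. Read-out was initial rates of DTNB reduction relative to no-compound control, giving IC50 (± error).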

For series [2], the target named is T2, Thioredoxin reductase 1, cytoplasmic (Rattus norvegicus) (UniProt O89049).
T2 sequence (whole entry): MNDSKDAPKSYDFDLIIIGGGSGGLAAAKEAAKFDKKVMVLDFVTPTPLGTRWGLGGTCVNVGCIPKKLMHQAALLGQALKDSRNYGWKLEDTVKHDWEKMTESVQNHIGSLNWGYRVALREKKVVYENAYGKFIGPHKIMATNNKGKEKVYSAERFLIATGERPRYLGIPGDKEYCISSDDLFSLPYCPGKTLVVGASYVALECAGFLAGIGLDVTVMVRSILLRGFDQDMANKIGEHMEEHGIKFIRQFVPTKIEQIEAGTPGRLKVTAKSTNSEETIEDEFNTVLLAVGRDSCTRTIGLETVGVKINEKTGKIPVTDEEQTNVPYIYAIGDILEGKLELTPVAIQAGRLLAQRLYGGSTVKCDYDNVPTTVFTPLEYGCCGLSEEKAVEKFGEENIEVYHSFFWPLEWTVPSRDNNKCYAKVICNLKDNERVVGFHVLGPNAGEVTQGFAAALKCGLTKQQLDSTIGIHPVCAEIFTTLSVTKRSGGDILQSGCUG
The series is described as follows: Time-dependent inhibition of NADPH-reduced recombinant rat TrxR1 expressed in Escherichia coli harboring gor mutant assessed as suppression of DTNB reduction at 1 uM measured every 5 mins for 1 hr.

Series [3] deals with T2, Thioredoxin reductase 1, cytoplasmic (Rattus norvegicus). The series is described as follows: Irreversible inhibition of NADPH-reduced recombinant rat TrxR1 expressed in Escherichia coli harboring gor mutant assessed as suppression of DTNB reduction at 2 uM pretreated for 1 hr followed by NADPH addition for 30 mins and subsequent DTNB addition measured every 5 mins for 1 hr.

For series [4] the target is unchanged. The experiment in a line: Inhibition of NADPH-reduced recombinant rat TrxR1 expressed in Escherichia coli harboring gor mutant assessed as suppression of DTNB reduction at 5 uM pretreated for 1 hr followed by DTNB addition measured every 5 mins for 1 hr. Summed up: as §1
For series [5] the target is unchanged. The series is described as follows: Inhibition of oxidized recombinant rat TrxR1 expressed in Escherichia coli harboring gor mutant assessed as suppression of DTNB reduction at 2 uM pretreated for 30 mins followed by NADPH addition for 30 mins and subsequent DTNB addition measured every 5 mins for 1 hr.
The target is the same in series [6]. The experiment in a line: Inhibition of NADPH-reduced recombinant rat TrxR1 expressed in Escherichia coli harboring gor mutant assessed as suppression of DTNB reduction at 5 uM incubated for 1 hr in presence of DTNB measured every 5 mins for 1 hr. The method in brief:
as §1

A short description of series [7]: Drug metabolism assessed as selenocysteine reactivity at 20 uM incubated for 1 hr measured every 5 mins for 1 hr by sel-green probe based fluorescence assay. The series is classed as physicochemical. Summed up:
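Reduced L-selenocysteine (20 μM) reacted with Sel-green probe (20 μM) with test compound at 20 μM; DMSO-only control.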

Series [8] has as its target T1, Thioredoxin reductase 1, cytoplasmic. The series is described as follows: (§2) Inhibition of NADPH-reduced recombinant rat TrxR1 expressed in Escherichia coli harboring gor mutant assessed as suppression of insulin reduction using Trx as substrate pretreated for 30 mins followed by Trx addition for 30 mins and subsequent eosin-labelled bovine insulin addition measured every 5 mins for 1 hr by fluorescence assay.

Series [9] has as its target T2, Thioredoxin reductase 1, cytoplasmic (Rattus norvegicus). Described as §2.
The target in series [10] is T1, Thioredoxin reductase 1, cytoplasmic. The experiment in a line: Inhibition of NADPH-reduced recombinant rat TrxR1 expressed in Escherichia coli harboring gor mutant assessed as suppression of DTNB reduction pretreated for 1 hr followed by DTNB addition measured every 5 mins for 1 hr. Summed up:
as §1

Series [11] deals with T2, Thioredoxin reductase 1, cytoplasmic (Rattus norvegicus). The series is described as follows: Induction of recombinant rat TrxR1 NADPH oxidase activity expressed in Escherichia coli harboring gor mutant assessed as superoxide generation by measuring cytochrome C reduction at 62.5 uM measured in presence of SOD. The method in brief: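 TrxR-1 (100 nM) incubated with compound (62.5 μM), with and without SOD (6 units/well); reduction of cytochrome C (100 μM) followed over time; DMSO-only control.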

SMILES strings stand for the structures. The source made the active and inactive calls. The rule behind the calls is not given here.

Consider `CCCC[C@@H](C)/C=C(C)/C=C(\C)C(=O)NC1=C[C@@](O)(/C=C/C=C/C=C/C(=O)NC2=C(O)CCC2=O)[C@@H]2O[C@@H]2C1=O` [MANUMYCIN A], for which the IC50 (as a rule, the concentration needed to halve the response being measured) in series [1] came out at 1.59 µM; in series [8], 0.572 µM; in series [10], 0.272 µM. For the same compound, the TDI result in series [2] is “Active”. Besides, the inhibition result in series [3], in series [4] and in [6] was “Active” each time. Further, the inhibition entry in [5] is “inactive”. The Drug metabolism entry in series [7] is given as “Metabolite_Detected”. Moreover, the inhibition result in series [9] is “Dose-dependent effect”. Moreover, in [11], the result was inactive.
With `CCCCC(C)/C=C(C)/C=C(\C)C(=O)Nc1cc(/C=C/C=C/C=C/C(=O)NC2=C(O)CCC2=O)c(O)cc1O` (configuration not stated), in [7], the Drug metabolism result was “Metabolite_Notdetected”.
